The text below walks through data of ChEMBL document CHEMBL1772965, “Analogues and derivatives of oncrasin-1, a novel inhibitor of the C-terminal domain of RNA polymerase II and their antitumor activities” (J Med Chem, 2011).

Data set [1] in a line: Cytotoxicity against mutant K-ras-transformed human T29Kt1 cells assessed as cell viability after 3 days by sulforhodamine B assay. In kind it is functional, cell-based. Conditions: T29Kt1, 72 h. The procedure, abridged:
(§1)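 Monolayer cultures were grown in RPMI-1640 or DMEM with 10% heat-inactivated fetal calf serum and penicillin/streptomycin, at 37°C and 5% CO2. Cells were exposed for 3 days to compound from 10−4.5 M (31.6 μM) down to 10−8 M (10 nM), with 1% DMSO as the control. Viability was read by sulforhodamine B. IC50 was the dose halving surviving cells versus control, run in quadruplicate and repeated at least three times.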
For orientation: In SRB staining, fixed cells bind dye roughly in proportion to their protein.

The nature of data set [2]: Cytotoxicity against human T29 cells assessed as cell viability after 3 days by sulforhodamine B assay. In kind it is cell-based. Conditions: T29, 72 h. The gist of the method: as §1
The subject of data set [3] is NCI-H460. Description: Cytotoxicity against human H460 cells assessed as cell viability after 3 days by sulforhodamine B assay. In kind it is functional, cell-based. Conditions: NCI-H460, 72 h. The gist of the method: as §1
A short description of data set [4]: Stability of compound at pH 4. The format is physicochemical. The following applies: buffer.
The nature of data set [5]: Stability of compound at pH 6. Conditions: buffer. The format is physicochemical.
Data set [6] in a line: Stability of compound at pH 7.4. The format is physicochemical. Conditions: buffer.
Data set [7] can be described thus: Stability of compound at pH 9. Conditions: buffer. The format is physicochemical.
The nature of data set [8]: Stability of compound at pH 2. The format is physicochemical. Conditions: buffer.
Data set [9] concerns NCI-H157. Description: Antitumor activity against human NCI-H157 cells assessed as cell viability after 3 days by sulforhodamine B assay. In kind it is functional, cell-based. The following applies: NCI-H157, 72 h. The gist of the method: as §1
The subject of data set [10] is NCI-H460. The data set is described as follows: Antitumor activity against human H460 cells assessed as cell viability after 3 days by sulforhodamine B assay. The format is functional, cell-based. Conditions: for IC50: NCI-H460, 72 h. The gist of the method:
as §1

The next data set has as its system NCI-H1299. The data set is described as follows: (§2) Antitumor activity against human H1299 cells assessed as cell viability after 3 days by sulforhodamine B assay. In kind it is functional, cell-based. The procedure, abridged: as §1
In data set [11] the test system is NCI-H322. The data set is described as follows: (§3) Antitumor activity against human NCI-H322 cells assessed as cell viability after 3 days by sulforhodamine B assay. The format is functional, cell-based. The procedure, abridged:
as §1

The subject of data set [12] is NCI-H157. The data set is described as follows: Inhibition of RNA pol2 CTD phosphorylation in human NCI-H157 cells at 1 uM after 12 hrs by Western blot analysis. The format is cell-based. The gist of the method:
(§4)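 Cells were treated with 1 μM compound for 12 h and then analysed by Western blot. Phospho-CTD was detected with the H5 antibody (diluted 1:1000), and β-actin (1:1000) served as the loading reference.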
Background: A western blot detects proteins with antibodies after separation by electrophoresis.

Another data set relates to H460. The data set is described as follows: Inhibition of RNA pol2 CTD phosphorylation in human H460 cells at 1 uM after 12 hrs by Western blot analysis. In kind it is cell-based. The procedure, abridged:
as §4

The test system of a further data set is H1299. The data set is described as follows: Inhibition of RNA pol2 CTD phosphorylation in human H1299 cells at 1 uM after 12 hrs by Western blot analysis. The format is cell-based. The gist of the method: as §4
In data set [13] the test system is NCI-H322. Description: Inhibition of RNA pol2 CTD phosphorylation in human NCI-H322 cells at 1 uM after 12 hrs by Western blot analysis. In kind it is cell-based. The procedure, abridged: as §4
The nature of data set [14]: as §2. In kind it is functional, cell-based. The following applies: NCI-H1299, 72 h. The gist of the method: as §1
The nature of data set [15]: as §3. The format is functional, cell-based. The following applies: NCI-H322, 72 h. The procedure, abridged:
as §1

The source made the active and inactive calls. The calls are words filed in the database; no cut-off is given here.

`OCc1cn(Cc2cccc(Cl)c2)c2ccccc12`: the half-maximal inhibitory concentration (IC50) is 0.16 µM in [1]; over 31.6 µM in [2]; 0.019 µM with NCI-H460 [3]; at most 0.2 µM with NCI-H157 [9]; at most 0.2 µM with NCI-H460 [10]. The Stability result in data set [4] is listed as “Stable”; in data set [5] it was “Stable”; in data set [6], “Stable”; in [7], “Stable”; in data set [8], “Unstable”. For the same molecule, the Activity result in the data set with NCI-H460 [10], in the data set on NCI-H1299 and in the data set with NCI-H322 [11] was “Dose-dependent effect” in each case. Further, the inhibition entry with NCI-H157 [12] was “Dose-dependent effect”. Besides, the inhibition result with H460 was “Active”. Also, the inhibition result with H1299 and with NCI-H322 [13] was “inactive” in each case.
For `OCc1cn(Cc2cccc(F)c2)c2ccc(Cl)cc12`, the IC50 is 0.16 µM in data set [1]; 10 µM in data set [2]; 0.07 µM in the data set with NCI-H460 [3]; at most 0.2 µM in the data set on NCI-H157 [9]; at most 0.2 µM in the data set on NCI-H460 [10]; at least 13 µM in data set [14]. For the same molecule, the IC50 in data set [15] is at least 13 µM. Further, the Stability result in data set [4] is on record as “Stable”; in data set [5], “Stable”; in data set [6] it was “Stable”; in data set [7], “Stable”; in data set [8], “Unstable”. In addition, the inhibition result with NCI-H157 [12] and in the data set on H460 was “Active” each time. Besides, the inhibition result with H1299 and with NCI-H322 [13] was “inactive” in each case.
For `OCc1cn(Cc2ccc(Cl)cc2)c2ccccc12`, the IC50 was 0.079 µM in [1]; over 31.6 µM in data set [2]; 0.016 µM with NCI-H460 [3]; at most 0.2 µM in the data set on NCI-H157 [9]; at most 0.2 µM in the data set with NCI-H460 [10]. The Stability result in data set [4] is on record as “Stable”; in data set [5], “Stable”; in [6], “Stable”; in [7], “Stable”; in data set [8], “Unstable”. Also, the Activity result with NCI-H460 [10], with NCI-H1299 and in the data set with NCI-H322 [11] was “Dose-dependent effect” in each case. Besides, the inhibition entry in the data set with NCI-H157 [12] was “Dose-dependent effect”. Moreover, the inhibition entry with H460 was “Active”. The inhibition result with H1299 and with NCI-H322 [13] was “inactive” throughout.
On to `OCc1cn(Cc2cccc(Br)c2)c2ccccc12`, for which the IC50 is 0.032 µM in data set [1], over 31.6 µM in data set [2] and 0.028 µM with NCI-H460 [3]. The Stability result in data set [4] is given as “Stable”; in data set [5] it was “Stable”; in data set [6], “Stable”; in data set [7] it was “Stable”; in data set [8], “Unstable”.
Turning to `OCc1cn(Cc2ccc(Br)cc2)c2ccccc12`, the figures for the IC50 (in data set [1]; in data set [2]; in the data set with NCI-H460 [3]) were 0.39 µM, over 31.6 µM and 0.031 µM, respectively. Moreover, the Stability result in [4] was “Stable”; in [5], “Stable”; in [6], “Stable”; in data set [7] it was “Stable”; in data set [8], “Unstable”.
With `OCc1cn(Cc2cccc(F)c2)c2ccccc12`, the IC50 in data set [1] was 0.02 µM; in data set [2] it was over 31.6 µM; in the data set with NCI-H460 [3], 0.04 µM. Also, the Stability result in data set [4] is listed as “Stable”; in data set [5], “Stable”; in data set [6], “Stable”; in data set [7] it was “Stable”; in [8] it was “Unstable”.

A word on the IC50: it is the point on the concentration scale where inhibition reaches its midpoint.
